Most compounds without a hit are left out; they make up all but 1.1% or so of the library.
RBBP9 inhibitor – human RBBP9 inhibitors, primary screen, biochemical, fluorescence polarization, FP-Rh probe, HTS | Serine hydrolase RBBP9 (Homo sapiens), O75884 | recombinant RBBP9 | inhibition, % at 7.94 µM | 0.2% of 220,000 active | AID 1515, 2009;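 active = inhibition above the campaign mean of all tested compounds plus 3 SD, cut at about 14% in these data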
Target sequence (O75884 whole entry, looked up): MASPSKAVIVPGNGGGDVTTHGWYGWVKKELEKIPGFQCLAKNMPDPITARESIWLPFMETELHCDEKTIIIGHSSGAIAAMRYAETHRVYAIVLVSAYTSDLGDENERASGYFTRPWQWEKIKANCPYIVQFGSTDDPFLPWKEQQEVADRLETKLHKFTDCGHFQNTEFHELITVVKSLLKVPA
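Test system: recombinant human RBBP9. Quantity: 2.5 µM RBBP9 dispensing solution, before mixing. Detection: FP readout at 525/598 nm. Reagent: Serine-hydrolase probe FP-Rh, 375 nM pre-mixing. Measure: % inhibition. Control set: DMSO-treated enzyme wells and wells lacking RBBP9. Buffer or medium: Tris-NaCl-Pluronic buffer, pH 8.0. Times: preincubation 30 min plus labeling 45 min at 25 °C.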
NCF1 inh – p47phox/p22phox peptide binding inhibitors, primary screen, biochemical, uHTS, NADPH oxidase regulatory subunit | AID 1274, 2008 | inhibition, % at 24.7 µM | fluorescence polarization, 2 h | 0.53% of 220,000 active | Neutrophil cytosol factor 1 (Homo sapiens), P14598;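 active = inhibition above about 30%, limit read from the data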
Target sequence (P14598 whole entry, looked up): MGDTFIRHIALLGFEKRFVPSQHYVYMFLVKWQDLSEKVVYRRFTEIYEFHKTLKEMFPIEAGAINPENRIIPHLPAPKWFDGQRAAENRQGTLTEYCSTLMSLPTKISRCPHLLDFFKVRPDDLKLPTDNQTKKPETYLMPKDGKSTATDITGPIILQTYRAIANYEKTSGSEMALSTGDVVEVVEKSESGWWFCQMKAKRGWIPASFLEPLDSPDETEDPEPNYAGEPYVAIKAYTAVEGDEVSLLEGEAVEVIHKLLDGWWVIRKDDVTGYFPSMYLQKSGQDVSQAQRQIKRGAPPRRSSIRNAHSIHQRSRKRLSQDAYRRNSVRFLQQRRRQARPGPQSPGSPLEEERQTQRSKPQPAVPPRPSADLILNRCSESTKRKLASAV
Furin inhibitor – human furin inhibitors, primary screen, biochemical, fluorescence intensity. P09958. purified furin, fluorogenic substrate cleavage. inhibition, % at 20 µM or 30 µM. 0.061% of 220,000 active. AID 463115, 2010; in the data active = inhibition above about 25%
Calpain2 inh – inhibitors of pig calpain II, primary screen, biochemical, fluorogenic peptide substrate, 1536-well; purified calpain II, 30 min; inhibition, % at 16 µM; 0.37% of 220,000 active; AID 1236, 2008;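 active = inhibition above about 50%, limit read from the data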
Each line names hits and unclear results; the compound was inactive in the other large screens.

CCCOc1ccc(N2C(=O)CC(N(CCc3ccccc3)C(=O)c3ccccc3)C2=O)cc1 (stereo not drawn)	none
COc1ccc(NC(=O)c2ccc(-n3nc(C)cc3C)cc2)cc1OC	NCF1 inh 38
CCOC(=O)C1CSc2[nH]c(=O)sc2C1c1ccccc1 (stereo not drawn)	none
CCN(CC)CCN(C)C1CCC(c2ccccc2)CC1 (stereo not drawn)	none
Nc1nc(CN2CCN(c3ccccc3F)CC2)nc(N2CCCc3ccccc32)n1	none
Cn1cc([N+](=O)[O-])c(C(=O)N/N=C/c2ccc3c(c2)OCO3)n1	none
N#CC(C(N)=O)=C1CCCCC1	NCF1 inh 75
O=C1NN=C(c2ccc(Cl)cc2)CC1c1cccc(Br)c1 (stereo not drawn)	Calpain2 inh 54
O=C(N/N=C1/CCCc2ccccc21)c1cc([N+](=O)[O-])cc([N+](=O)[O-])c1	Calpain2 inh 74.3
CCN1CCN(Cc2ccc(NC(=O)c3cc(NC(=O)C(=O)c4c[nH]c5ccccc45)cc(OC)c3)cc2C(F)(F)F)CC1	NCF1 inh 37 (no result: RBBP9 inhibitor)
Cn1c(NC(=O)CCc2ccccc2)cc(=O)n(C)c1=O	none
O=C(COC(=O)CCC(NC(=O)OCc1ccccc1)C(=O)OCC(=O)Nc1ccccc1)Nc1ccccc1 (stereo not drawn)	none
CCOCCc1c(O)nc(SCCOc2ccc(C)c(C)c2)[nH]c1=O	none
O=S(=O)(Nc1ccc(-n2cccc2)cc1)c1ccc(Cl)cc1Cl	Calpain2 inh 65
COC(=O)c1onc(-c2c(Cl)cccc2Cl)c1C(=O)OC	NCF1 inh 47
CCOc1ccccc1NC(=O)NC(=O)N(C)S(=O)(=O)c1ccc(C)cc1	none
O=C(CSc1nc2c(c(C(F)(F)F)n1)CCc1ccccc1-2)NCc1ccccc1	none
CC(C)[C@@H]1NC(=O)c2cc([N+](=O)[O-])cc(F)c2NCCC[C@@H](C(N)=O)NC(=O)[C@H](CO)NC1=O	none
O=C(Nc1cccc2oc(=O)ccc12)c1ccc([N+](=O)[O-])cc1[N+](=O)[O-]	Calpain2 inh 63.5
CCN=C(Nc1ccc2c(c1)OCO2)SC1CC(=O)N(c2ccc(OC)cc2)C1=O (stereo not drawn)	none
COCC(C)NC(=O)CSc1nc2ccccc2n1CCc1ccccc1 (stereo not drawn)	none
COC(=O)c1ccsc1-n1cc(C#N)c(=O)n(C)c1=O	none
C#CCOCCOCCOCCNc1nc(N2CCN(C(=O)[C@H](Cc3cc4ccccc4[nH]3)n3cc([C@@H](N)C(C)CC)nn3)CC2)nc(N2CCN(C(=O)[C@H](Cc3cc4ccccc4[nH]3)n3cc([C@@H](N)Cc4ccc(O)cc4)nn3)CC2)n1 (stereo partly drawn)	NCF1 inh 79
CCS(=O)(=O)c1ccc(O)c(NC(=O)Nc2ccc(C(C)(C)C)cc2)c1	none
Nc1ccc(O)c2c1C(=O)c1ccccc1C2=O	NCF1 inh 54
Cc1ccc(N=c2c([N+](=O)[O-])nn(-c3ccc4c(c3)OCCO4)n2O)c(Cl)c1	Calpain2 inh 53.4
COc1ccc(S(=O)(=O)O/N=C2\CCCc3ccccc32)cc1	NCF1 inh 41.7
Cc1ccc(C2=NNC(=O)C(c3ccc(Cl)cc3)C2)cc1 (stereo not drawn)	none
CN1CCN(/N=C/c2ccc(N(C)c3ccccc3)cc2)CC1	none
O=c1[nH]c(O)c(/C=C2\C=Nc3ccccc32)[nH]1	none
CCOC(=O)C1=C(Cc2ccc(F)cc2)C(=O)c2ccccc2C1=O	none
Cc1nn2c3ccccc3nc2n(Cc2ccccc2)c1=O	Furin inhibitor 25.6 (no result: NCF1 inh, Calpain2 inh)
COc1ccccc1NC(=O)COC(=O)C12CC3CC(CC(Cl)(C3)C1)C2	Calpain2 inh 62
CCOC(=O)COc1cc(-n2c(=S)[nH]c3cc(OC)c(OC)cc3c2=O)c(Cl)cc1Cl	NCF1 inh 37
N#CC(C(=O)NC1CCCCC1)=C1CCCCCC1	none
Cc1cc(C)n2cnnc2n1	none
Cn1c(SCc2ccccc2F)nnc1-c1ccccn1	none
COc1cccc(CNc2ccc([N+](=O)[O-])cc2C)c1	none
Cc1cc2nc3ccc(=[N+](C)C)cc-3sc2cc1N	NCF1 inh active
Cc1cc2[nH]c3c(c[n+](C)c4ccccc34)c2cc1C	NCF1 inh 49.8
O=C(c1ccco1)N1CCCN(Cc2nc(-c3cccs3)no2)CC1	none
O=c1c2ccccc2sn1-c1cc(S(=O)(=O)N2CCOCC2)ccc1N1CCCC1	NCF1 inh 58
COc1ccccc1NS(=O)(=O)c1ccc(Cl)c(NC(=O)C(C)N2C(=O)c3ccccc3C2=O)c1 (stereo not drawn)	none
Cc1[nH]c2ccc(F)cc2c1CCN(Cc1cccnc1)C(=S)Nc1ccccc1	none
O=C(O)CC12CSc3[nH]c(=O)sc3C1c1ccccc1OC2=O (stereo not drawn)	Calpain2 inh 54.2
c1ccc(-c2nnc(-c3ccccc3)o2)cc1	none
CC1CCN(S(=O)C23CC4CC(CC(C4)C2)C3)CC1 (stereo not drawn)	Calpain2 inh 56
O=c1[nH]c(/C=C/c2ccccc2[N+](=O)[O-])nc2ccccc12	none
O=C(NCc1ccccc1)Nc1cccn(Cc2cccc(F)c2)c1=O	none
COc1ccc2nc(NC(=O)c3ccccc3-c3ccccc3C(=O)O)sc2c1	none
CCCc1ccc(OC(=O)c2ccc(O)cc2Cl)cc1	Calpain2 inh 62
CCC(C)NC(=O)CSc1nc2cc3c(cc2c(=O)n1Cc1ccco1)OCO3 (stereo not drawn)	NCF1 inh 30
CN(C)CCCNS(=O)(=O)c1ccc(N2CCC(c3ccc(Cl)cc3)=N2)cc1	NCF1 inh 41
COc1ccc(NS(=O)(=O)c2cc(NC(=O)/C=C/c3ccccc3OC)ccc2N2CCCCC2)cc1	none
CCn1c(COc2ccc(Cl)cc2)nnc1SC1CCc2ccccc2C1=O (stereo not drawn)	Calpain2 inh 51.8
O=C(NCc1cccs1)c1ccccc1	none
CCOc1ccc(Cc2noc3c2C(=O)CC(C)(C)C3)cc1OCC	none (no result: NCF1 inh)
CCN1CCN(C(c2cccs2)C(C)NS(=O)(=O)c2ccc(C)cc2)CC1 (stereo not drawn)	none
O=C(Nc1ccc(N2CCOCC2)cc1)C1CC(O)CN1S(=O)(=O)c1ccc(Cl)cc1 (stereo not drawn)	none
Cc1cc(NC(=O)CSc2nc3c(sc4ccccc43)c(=O)n2CCc2ccccc2)n[nH]1	NCF1 inh 32
Cc1cccc(NC(=O)COC(=O)c2cc3ccccc3oc2=O)c1	none
Cc1ccc(NC(=O)CN2C(=O)NC3(CCCc4ccccc43)C2=O)cc1S(=O)(=O)N1CCOCC1 (stereo not drawn)	NCF1 inh 40.0
Cc1ccc(-n2sc3ccccc3c2=O)cc1	RBBP9 inhibitor 37, NCF1 inh 101
CCn1cc(C(=O)O)c(=O)c2cc(F)c(N3CCN(S(=O)(=O)c4ccc(NC(=O)OC)cc4)CC3)cc21	none
O=C(COC(=O)c1ccccn1)Nc1cccc(Cl)c1	NCF1 inh 35.9
